# Calls of active or inactive are those of the source. The calls are words filed in the database; no cut-off is given here.
# Assays:
# [1] = target: Voltage-gated inwardly rectifying potassium channel KCNH2 (Homo sapiens, UniProt Q12809); experiment: Inhibition of human ERG
# [2] = target: T1, Lysophosphatidic acid receptor 1 (Homo sapiens, UniProt Q92633); experiment: Antagonist activity at human recombinant LPA1 expressed in chem-1 cells assessed as inhibition of LPA-induced intracellular calcium mobilization at 30 uM incubated for 30 mins prior to LPA-challenge measured over 100 secs by FLIPR assay; type: functional, cell-based
# T1 sequence (Q92633 whole entry): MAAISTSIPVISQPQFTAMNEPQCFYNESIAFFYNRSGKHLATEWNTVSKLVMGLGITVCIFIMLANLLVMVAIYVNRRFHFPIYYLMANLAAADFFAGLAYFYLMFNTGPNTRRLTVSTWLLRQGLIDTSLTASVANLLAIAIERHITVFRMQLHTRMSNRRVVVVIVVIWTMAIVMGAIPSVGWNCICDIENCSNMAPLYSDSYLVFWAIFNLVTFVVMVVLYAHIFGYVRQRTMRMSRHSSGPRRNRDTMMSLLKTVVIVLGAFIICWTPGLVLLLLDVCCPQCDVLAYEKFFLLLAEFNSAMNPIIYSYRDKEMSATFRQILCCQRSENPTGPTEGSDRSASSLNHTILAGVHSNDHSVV
# Method in brief: (§1)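 Calcium-optimized Chem-1 cells stably expressing human LPA1 or LPA3 (parental line with ionomycin as counterscreen), seeded 10,000/well the day before. Calcium-4 dye in HBSS/20 mM HEPES/2.5 mM probenecid loaded 30 min at 37 °C; compound added, 30 min at room temperature in the dark; LPA (18:1) 1 μM final. Peak fluorescence read over 100 s; IC50 from 10-concentration 4-parameter logistic fit, mean of at least three runs.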
# [3] = Inhibition of Cytochrome P450; type: ADME
# [4] = Inhibition of LPA-induced proliferation of HLF incubated for 1 hr prior to LPA-challenge measured after 48 hrs by BrdU incorporation assay; details: Homo sapiens
# [5] = target: T2, Lysophosphatidic acid receptor 3 (Homo sapiens) (UniProt Q9UBY5); experiment: Antagonist activity at human recombinant LPA3 expressed in chem-1 cells assessed as inhibition of LPA-induced intracellular calcium mobilization at 30 uM incubated for 30 mins prior to LPA-challenge measured over 100 secs by FLIPR assay; type: functional, cell-based; method in brief: as §1
# T2 sequence (whole entry): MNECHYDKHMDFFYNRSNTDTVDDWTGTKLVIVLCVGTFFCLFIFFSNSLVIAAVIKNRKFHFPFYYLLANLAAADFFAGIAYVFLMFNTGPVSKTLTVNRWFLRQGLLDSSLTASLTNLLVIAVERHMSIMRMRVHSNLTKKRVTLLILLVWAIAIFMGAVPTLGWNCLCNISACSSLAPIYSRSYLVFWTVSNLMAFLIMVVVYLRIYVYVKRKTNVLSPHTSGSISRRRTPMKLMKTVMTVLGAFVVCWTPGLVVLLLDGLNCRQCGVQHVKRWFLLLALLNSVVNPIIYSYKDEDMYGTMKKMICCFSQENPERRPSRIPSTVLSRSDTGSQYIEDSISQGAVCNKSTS
# [6] = target: T1, Lysophosphatidic acid receptor 1; experiment: Antagonist activity at human recombinant LPA1 expressed in chem-1 cells assessed as inhibition of LPA-induced intracellular calcium mobilization incubated for 30 mins prior to LPA-challenge measured over 100 secs by FLIPR assay; type: functional, cell-based; method in brief: as §1
# [7] = target: T1, Lysophosphatidic acid receptor 1; experiment: Antagonist activity at LPA1 in human lung fibroblasts assessed as inhibition of LPA-induced contraction after 18 hrs by 3D collagen gel contraction assay; type: functional
# Method in brief: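 NHLFs (healthy nonsmoking donors, passages 5–9) at 2.5 × 10⁵ cells/well, mixed 1:4 with collagen lattice; gels polymerized 2 h at 37 °C, then basal medium with 0.1% FBS, 0.1% fatty acid-free BSA and vehicle or antagonist added. Gels detached, LPA (18:1) 15 μM added; after 18 h, contraction quantified by gel disc weight.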
# Sequence of Voltage-gated inwardly rectifying potassium channel KCNH2 (Q12809 whole entry): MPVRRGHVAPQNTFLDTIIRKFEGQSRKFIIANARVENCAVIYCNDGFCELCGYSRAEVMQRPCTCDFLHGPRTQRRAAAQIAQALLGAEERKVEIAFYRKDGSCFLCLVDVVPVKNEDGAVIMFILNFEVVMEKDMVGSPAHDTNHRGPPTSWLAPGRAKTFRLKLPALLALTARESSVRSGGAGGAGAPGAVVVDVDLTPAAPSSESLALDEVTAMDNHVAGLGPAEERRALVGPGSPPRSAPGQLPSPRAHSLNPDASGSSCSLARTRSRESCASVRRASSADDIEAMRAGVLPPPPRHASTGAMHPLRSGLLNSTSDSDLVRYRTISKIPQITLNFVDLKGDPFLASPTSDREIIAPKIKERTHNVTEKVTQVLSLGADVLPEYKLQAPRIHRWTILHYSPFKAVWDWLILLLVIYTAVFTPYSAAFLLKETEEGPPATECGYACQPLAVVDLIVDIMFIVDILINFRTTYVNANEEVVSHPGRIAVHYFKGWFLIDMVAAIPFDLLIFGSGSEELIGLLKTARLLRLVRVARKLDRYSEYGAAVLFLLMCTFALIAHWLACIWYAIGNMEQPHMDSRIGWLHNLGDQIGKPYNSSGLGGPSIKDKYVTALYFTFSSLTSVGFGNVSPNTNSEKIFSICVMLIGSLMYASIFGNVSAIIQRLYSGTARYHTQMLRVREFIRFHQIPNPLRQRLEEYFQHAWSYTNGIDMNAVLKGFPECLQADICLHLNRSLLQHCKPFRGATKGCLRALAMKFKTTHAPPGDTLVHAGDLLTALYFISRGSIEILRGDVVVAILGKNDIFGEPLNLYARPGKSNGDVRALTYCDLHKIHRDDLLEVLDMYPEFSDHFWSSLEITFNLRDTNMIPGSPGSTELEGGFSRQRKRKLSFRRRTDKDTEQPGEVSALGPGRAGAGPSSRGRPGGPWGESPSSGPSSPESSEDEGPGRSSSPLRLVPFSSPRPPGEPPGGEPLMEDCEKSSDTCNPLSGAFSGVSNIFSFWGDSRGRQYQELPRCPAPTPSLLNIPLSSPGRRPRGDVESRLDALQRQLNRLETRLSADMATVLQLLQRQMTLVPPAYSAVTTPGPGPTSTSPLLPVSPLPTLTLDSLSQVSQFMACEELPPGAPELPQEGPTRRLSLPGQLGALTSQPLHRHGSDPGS
inhibition [2] [%],inhibition (INH) [3],inhibition [5] [%],IC50 [6] [nM],inhibition [7],Structure (SMILES),inhibition (INH) [1],IC50 [4] [nM]
65,Not Active,,,,CCOC(=O)C1(c2ccc(-c3ccc(-c4cnn(C)c4NC(=O)O[C@H](C)c4ccccc4)cc3)cc2)CC1,Not Active,
11,Not Active,17,,,C[C@@H](OC(=O)Nc1nncn1-c1ccc(-c2ccc(C3(C(=O)O)CC3)cc2)cc1)c1ccccc1,Not Active,
,Not Active,63,42,,CCc1nnn(-c2ccc(-c3ccc(C4(C(=O)O)CC4)cc3)cc2)c1NC(=O)O[C@H](C)c1ccccc1,Not Active,16
,Not Active,,,,C[C@@H](OC(=O)Nc1c(-c2ccc(-c3ccccc3)cc2)cnn1C)c1ccccc1,Not Active,
12,Not Active,10,,,C[C@@H](OC(=O)Nc1nnn(C)c1-c1ccc(-c2ccc(C3(C(=O)O)CC3)cc2)cc1)c1ccccc1,Not Active,
,Not Active,,17,,C[C@@H](OC(=O)Nc1c(-c2ccc(-c3ccc(C4(C(=O)O)CC4)cc3)cc2)nnn1C)c1cccc(C(F)(F)F)c1,Not Active,74
,Not Active,,,,C[C@H](OC(=O)Nc1c(-c2ccc(-c3ccc(C4(C(=O)O)CC4)cc3)cc2)nnn1C)c1cccc(C(F)(F)F)c1,Not Active,
,Not Active,,,,C[C@@H](OC(=O)Nc1c(-c2ccc(CC(=O)O)cc2)cnn1C)c1ccccc1,Not Active,
41,Not Active,3,,,Cc1nnn(-c2ccc(-c3ccc(CC(=O)O)cc3)cc2)c1NC(=O)O[C@H](C)c1ccccc1,Not Active,
,Not Active,,24,inactive,C[C@@H](OC(=O)Nc1c(-c2ccc(-c3ccc(C4(C(=O)NS(C)(=O)=O)CC4)cc3)cc2)nnn1C)c1cccc(C(F)(F)F)c1,Not Active,331
,Not Active,,,,C[C@@H](OC(=O)Nc1c(-c2ccc(-c3ccc(CC(=O)O)cc3)cc2)nnn1C)c1ccccc1,Not Active,60
,Not Active,,,,C[C@@H](OC(=O)Nc1c(-c2ccc(-c3ccc(C4(C(=O)O)CC4)cc3)cc2F)nnn1C)c1ccccc1,Not Active,2
,Not Active,,,,C[C@@H](OC(=O)Nc1c(-c2ccc(C3CCC(CC(=O)O)CC3)cc2)nnn1C)c1ccccc1 (mixture of isomers),Not Active,7
,Not Active,,,,C[C@@H](OC(=O)Nc1c(-c2ccc(-c3ccc(C4(C(=O)O)CC4)cc3)cc2)nnn1C)c1ccccc1,Not Active,3
,Not Active,,,,C[C@@H](OC(=O)Nc1c(-c2ccc(-c3ccc(CC(=O)O)cc3)cc2)cnn1C)c1ccccc1,Not Active,47
,Not Active,23,,,C[C@@H](OC(=O)Nc1cnnn1-c1ccc(-c2ccc(C3(C(=O)O)CC3)cc2)cc1)c1ccccc1,Not Active,40
,Not Active,,,,C[C@@H](OC(=O)Nc1c(-c2ccc(-c3ccc(C4(C(=O)NS(C)(=O)=O)CC4)cc3)cc2)nnn1C)c1ccccc1,Not Active,4
,Not Active,24,,,CC(C)[C@@H](C)OC(=O)Nc1c(-c2ccc(-c3ccc(C4(C(=O)O)CC4)cc3)cc2)nnn1C,Not Active,20
,Not Active,,21,,C[C@@H](OC(=O)Nc1c(-c2ccc(-c3ccc(C4(C(=O)O)CC4)cc3)cc2)cnn1C)c1ccccc1,Not Active,2.6

# The next lines start with the compound.
Structure (SMILES),inhibition [2] [%],inhibition (INH) [3],inhibition [5] [%],IC50 [6] [nM],inhibition [7],inhibition (INH) [1],IC50 [4] [nM]
C[C@@H](OC(=O)Nc1c(-c2ccc(-c3ccc(C4(C(=O)O)CC4)cc3)cc2)cnn1C)c1ccccc1F,,Not Active,,,,Not Active,4.5
CC(C)[C@@H](C)OC(=O)Nc1c(-c2ccc(-c3ccc(C4(C(=O)O)CC4)cc3)cc2)cnn1C,,Not Active,9,,,Not Active,30
C[C@@H](OC(=O)Nc1c(-c2ccccc2)cnn1C)c1ccccc1,65,Not Active,,,,Not Active,
C[C@H](OC(=O)Nc1c(-c2ccccc2F)cnn1C)c1ccccc1Cl,,Not Active,,,,Not Active,
Cc1nnn(-c2ccc(-c3ccc(C4(C(=O)O)CC4)cc3)cc2)c1NC(=O)OC(C)(C)C,,Not Active,0,,,Not Active,1620
Cc1nnn(-c2ccc(-c3ccc(C4(C(=O)O)CC4)cc3)cc2)c1NC(=O)O[C@H](C)c1ccccc1F,,Not Active,42,,,Not Active,21
Cn1ncc(-c2ccc(-c3ccc(C4(C(=O)O)CC4)cc3)cc2)c1NC(=O)OC1CCC1,,Not Active,13.7,,,Not Active,192
Cc1nnn(-c2ccc(-c3ccc(C4(C(=O)O)CC4)cc3)cc2)c1NC(=O)O[C@H](C)c1ccccc1C(F)(F)F,,Not Active,55,,,Not Active,77
Cc1nnn(-c2ccc(-c3ccc(C4(c5nnn[nH]5)CC4)cc3)cc2)c1NC(=O)O[C@H](C)c1ccccc1,,Not Active,28,23,,Not Active,105
CC[C@@H](C)OC(=O)Nc1c(C)nnn1-c1ccc(-c2ccc(C3(C(=O)O)CC3)cc2)cc1,,Not Active,0,,,Not Active,178
Cc1nnn(-c2ccc(-c3ccc(C4(C(=O)O)CC4)cc3)cc2)c1NC(=O)O[C@H](C)c1cccc(C(F)(F)F)c1,,Not Active,,,,Not Active,1200
Cn1ncc(-c2ccc(-c3ccc(C4(C(=O)O)CC4)cc3)cc2)c1NC(=O)OC1COC1,0,Not Active,0,,,Not Active,
CC[C@@H](C)OC(=O)Nc1c(-c2ccc(-c3ccc(C4(C(=O)O)CC4)cc3)cc2)cnn1C,,Not Active,0,,,Not Active,48
COc1ccc(-c2cnn(C)c2NC(=O)O[C@H](C)c2ccccc2)cc1,,Not Active,,,,Not Active,
C[C@@H](OC(=O)Nc1c(-c2ccc(-c3ccc(C4(C(=O)O)CC4)cc3)cc2)cnn1C)c1cccc(C(F)(F)F)c1,,Not Active,,41,,Not Active,37
Cc1nnn(-c2ccc(-c3ccc(C4(C(=O)O)CC4)cc3)cc2)c1NC(=O)O[C@H](C)C(C)C,,Not Active,17,,,Not Active,60
Cc1nnn(-c2ccc(-c3ccc(C4(C(=O)NS(C)(=O)=O)CC4)cc3)cc2)c1NC(=O)O[C@H](C)c1ccccc1,,Not Active,7,32,,Not Active,60
Cc1nnn(-c2ccc(-c3ccc(C4(C(=O)O)CC4)cc3)cc2)c1NC(=O)OC(C)C1CCC1 (racemic),,Not Active,26,,,Not Active,189
CC(OC(=O)Nc1c(-c2ccc(-c3ccc(C4(C(=O)O)CC4)cc3)cc2)cnn1C)c1ccc(F)cc1 (racemic),,Not Active,,,,Not Active,5

# Source: ChEMBL document CHEMBL2176934 (J Med Chem, 2012)
